# Data reported in ChEMBL document CHEMBL4622841, “Structural modifications of indolinones bearing a pyrrole moiety and discovery of a multi-kinase inhibitor with potent antitumor activity” (Bioorg Med Chem, 2020).
# Calls of active or inactive are those of the source. The calls are words filed in the database; no cut-off is given here.
# How the values were obtained:
# [1] = system: MKN-74; assay: Induction of apoptosis in human MKN74 cells assessed as viable cells at 0.3 uM incubated for 72 hrs by Annexin-V-FITC/propidium iodide staining-based flow cytometric analysis (reference value: 76.84%); type: functional; conditions: MKN-74, 72 h, read-out: Activity
# [2] = target: Platelet-derived growth factor receptor beta (Homo sapiens, UniProt P09619); assay: Inhibition of N-terminal GST-fused human PDGFRbeta cytoplasmic domain (557 to 1106 (end) residues) expressed in baculovirus expression system using FAM-labeled peptide and ATP as substrate preincubated for 10 mins followed by substrate addition measured after 1 hr by mobility shift assay
# Platelet-derived growth factor receptor beta, sequence (P09619 whole entry, the tested form may be a part): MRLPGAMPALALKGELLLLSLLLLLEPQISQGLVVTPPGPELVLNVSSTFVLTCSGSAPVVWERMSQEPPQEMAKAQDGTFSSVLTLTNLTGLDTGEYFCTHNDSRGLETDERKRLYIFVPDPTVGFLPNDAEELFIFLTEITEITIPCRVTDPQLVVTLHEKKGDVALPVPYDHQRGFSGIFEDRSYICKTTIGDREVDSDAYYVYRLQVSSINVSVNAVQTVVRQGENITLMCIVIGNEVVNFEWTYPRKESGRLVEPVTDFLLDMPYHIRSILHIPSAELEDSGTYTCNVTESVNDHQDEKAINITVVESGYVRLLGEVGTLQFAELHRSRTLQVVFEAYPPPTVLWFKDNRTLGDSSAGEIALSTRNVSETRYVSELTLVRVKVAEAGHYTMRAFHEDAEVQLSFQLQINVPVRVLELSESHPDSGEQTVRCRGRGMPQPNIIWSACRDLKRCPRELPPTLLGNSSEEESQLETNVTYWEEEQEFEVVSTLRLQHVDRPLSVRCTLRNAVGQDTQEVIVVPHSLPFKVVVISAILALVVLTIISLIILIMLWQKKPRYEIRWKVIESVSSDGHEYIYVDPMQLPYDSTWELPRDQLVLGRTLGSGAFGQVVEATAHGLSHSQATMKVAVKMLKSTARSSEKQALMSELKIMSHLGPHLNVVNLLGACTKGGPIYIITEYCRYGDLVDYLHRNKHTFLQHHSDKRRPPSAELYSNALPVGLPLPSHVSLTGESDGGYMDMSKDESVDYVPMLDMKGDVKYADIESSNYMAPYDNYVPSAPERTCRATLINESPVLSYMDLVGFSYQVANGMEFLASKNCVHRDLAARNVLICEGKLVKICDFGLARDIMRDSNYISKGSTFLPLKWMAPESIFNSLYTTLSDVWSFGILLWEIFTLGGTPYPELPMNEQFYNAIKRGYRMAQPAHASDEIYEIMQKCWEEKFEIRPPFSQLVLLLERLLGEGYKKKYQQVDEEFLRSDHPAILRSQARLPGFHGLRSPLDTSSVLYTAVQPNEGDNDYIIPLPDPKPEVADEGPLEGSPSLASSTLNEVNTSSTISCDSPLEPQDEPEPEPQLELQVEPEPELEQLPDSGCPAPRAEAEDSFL
# [3] = Inhibition of GST-tagged human recombinant VEGFR3 cytoplasmic domain (800 to 1297 residues) Q890H/V1128L/H1146R mutant expressed in baculovirus expression system using FAM-labeled peptide and ATP as substrate preincubated for 10 mins followed by substrate addition measured after 1 hr by mobility shift assay
# [4] = Inhibition of N-terminal GST-tagged human recombinant PDGFRalpha D842I mutant expressed in baculovirus-infected Sf9 cells using FAM-labeled peptide and ATP as substrate preincubated for 10 mins followed by substrate addition measured after 1 hr by mobility shift assay
# [5] = target: Fibroblast growth factor receptor 1 (Homo sapiens, UniProt P11362); assay: Inhibition of N-terminal GST fused human recombinant FGFR1 cytoplasmic domain (398 to 822 (end) residues) expressed in baculovirus expression system using FAM-labeled peptide and ATP as substrate preincubated for 10 mins followed by substrate addition measured after 1 hr by mobility shift assay
# Fibroblast growth factor receptor 1, sequence (P11362 whole entry, the tested form may be a part): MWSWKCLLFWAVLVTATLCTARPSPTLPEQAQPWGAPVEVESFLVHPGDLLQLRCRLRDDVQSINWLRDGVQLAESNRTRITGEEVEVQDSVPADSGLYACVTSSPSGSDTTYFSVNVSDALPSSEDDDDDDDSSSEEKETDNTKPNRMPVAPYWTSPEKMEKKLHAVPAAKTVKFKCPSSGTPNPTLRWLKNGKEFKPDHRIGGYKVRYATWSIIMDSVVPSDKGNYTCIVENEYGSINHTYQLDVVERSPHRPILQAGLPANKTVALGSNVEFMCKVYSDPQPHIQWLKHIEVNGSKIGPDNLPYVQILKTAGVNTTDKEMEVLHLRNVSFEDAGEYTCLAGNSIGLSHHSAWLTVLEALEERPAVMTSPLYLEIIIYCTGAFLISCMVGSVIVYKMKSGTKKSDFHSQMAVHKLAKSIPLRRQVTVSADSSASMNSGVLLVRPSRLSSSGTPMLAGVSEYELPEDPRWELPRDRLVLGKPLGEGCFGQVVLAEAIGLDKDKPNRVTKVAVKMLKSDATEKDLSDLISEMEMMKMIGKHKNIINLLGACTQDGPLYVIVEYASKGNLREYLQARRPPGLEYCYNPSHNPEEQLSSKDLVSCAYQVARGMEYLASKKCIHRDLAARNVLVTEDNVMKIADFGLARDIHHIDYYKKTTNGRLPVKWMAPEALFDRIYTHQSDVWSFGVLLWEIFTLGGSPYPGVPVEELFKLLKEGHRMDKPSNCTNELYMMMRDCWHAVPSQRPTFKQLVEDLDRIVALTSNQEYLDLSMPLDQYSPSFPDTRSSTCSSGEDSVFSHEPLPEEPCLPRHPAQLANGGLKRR
# [6] = target: Mast/stem cell growth factor receptor Kit (Homo sapiens, UniProt P10721); assay: Inhibition of c-Kit (unknown origin) using FAM-labeled peptide and ATP as substrate preincubated for 10 mins followed by substrate addition measured after 1 hr by mobility shift assay
# Mast/stem cell growth factor receptor Kit, sequence (P10721 whole entry): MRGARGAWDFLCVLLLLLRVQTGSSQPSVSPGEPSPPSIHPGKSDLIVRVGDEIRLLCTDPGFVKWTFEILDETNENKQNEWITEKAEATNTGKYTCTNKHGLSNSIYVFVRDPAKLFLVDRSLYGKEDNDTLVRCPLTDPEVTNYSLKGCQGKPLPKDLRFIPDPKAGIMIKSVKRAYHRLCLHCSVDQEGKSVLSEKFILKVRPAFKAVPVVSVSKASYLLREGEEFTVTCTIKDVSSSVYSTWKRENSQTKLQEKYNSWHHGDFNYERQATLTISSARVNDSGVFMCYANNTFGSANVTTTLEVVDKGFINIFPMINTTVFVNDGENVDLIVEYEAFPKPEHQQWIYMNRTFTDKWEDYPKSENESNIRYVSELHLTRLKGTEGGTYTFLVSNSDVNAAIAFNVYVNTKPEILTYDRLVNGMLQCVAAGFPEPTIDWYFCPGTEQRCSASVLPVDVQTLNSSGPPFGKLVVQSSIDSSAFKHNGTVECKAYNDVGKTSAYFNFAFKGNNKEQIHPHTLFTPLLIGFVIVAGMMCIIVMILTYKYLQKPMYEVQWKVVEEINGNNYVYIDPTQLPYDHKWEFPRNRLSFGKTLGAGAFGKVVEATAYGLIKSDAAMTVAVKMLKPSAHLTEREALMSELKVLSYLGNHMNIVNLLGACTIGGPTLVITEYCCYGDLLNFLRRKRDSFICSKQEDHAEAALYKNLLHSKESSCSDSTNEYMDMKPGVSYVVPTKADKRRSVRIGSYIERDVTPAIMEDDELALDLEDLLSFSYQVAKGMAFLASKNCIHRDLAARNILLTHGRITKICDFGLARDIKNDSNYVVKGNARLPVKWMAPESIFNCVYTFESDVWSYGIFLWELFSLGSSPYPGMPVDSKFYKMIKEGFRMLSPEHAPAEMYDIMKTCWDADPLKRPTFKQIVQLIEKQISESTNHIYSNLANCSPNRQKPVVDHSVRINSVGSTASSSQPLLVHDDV
# [7] = target: Cyclin-dependent kinase 2 (Homo sapiens, UniProt P24941); assay: Inhibition of CDK2 (unknown origin) using FAM-labeled peptide and ATP as substrate preincubated for 10 mins followed by substrate addition measured after 1 hr by mobility shift assay
# [8] = target: Serine/threonine-protein kinase B-raf (Homo sapiens, UniProt P15056); assay: Inhibition of B-Raf (unknown origin) using FAM-labeled peptide and ATP as substrate preincubated for 10 mins followed by substrate addition measured after 1 hr by mobility shift assay
# Serine/threonine-protein kinase B-raf, sequence (P15056 whole entry): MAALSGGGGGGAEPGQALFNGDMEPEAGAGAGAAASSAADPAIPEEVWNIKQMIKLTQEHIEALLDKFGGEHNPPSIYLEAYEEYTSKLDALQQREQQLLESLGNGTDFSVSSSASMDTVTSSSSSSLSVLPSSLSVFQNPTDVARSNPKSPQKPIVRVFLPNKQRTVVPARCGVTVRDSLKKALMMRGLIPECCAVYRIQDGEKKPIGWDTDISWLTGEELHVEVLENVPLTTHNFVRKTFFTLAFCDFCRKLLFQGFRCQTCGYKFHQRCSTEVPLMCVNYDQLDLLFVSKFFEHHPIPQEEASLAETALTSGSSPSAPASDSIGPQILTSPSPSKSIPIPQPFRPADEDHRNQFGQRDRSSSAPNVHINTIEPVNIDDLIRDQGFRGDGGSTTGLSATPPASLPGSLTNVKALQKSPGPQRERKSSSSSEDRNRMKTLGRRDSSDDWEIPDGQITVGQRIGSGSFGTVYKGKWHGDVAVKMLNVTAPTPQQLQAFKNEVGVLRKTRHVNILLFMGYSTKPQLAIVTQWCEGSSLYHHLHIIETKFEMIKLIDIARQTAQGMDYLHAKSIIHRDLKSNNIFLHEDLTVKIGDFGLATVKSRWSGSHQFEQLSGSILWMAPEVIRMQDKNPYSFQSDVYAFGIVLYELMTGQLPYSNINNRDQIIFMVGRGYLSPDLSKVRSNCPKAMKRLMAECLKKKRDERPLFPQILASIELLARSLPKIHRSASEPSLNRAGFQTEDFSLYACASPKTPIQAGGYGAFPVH
# [9] = system: MKN-74; assay: Inhibition of colony formation in human MKN74 cells measured after 14 days by crystal violet staining-based assay; type: functional, cell-based
# How it was run: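 Cells plated and exposed to test agent at a range of concentrations for 14 days, then colonies counted. Colony formation expressed relative to vehicle-treated cells as mean ± SEM. Significance versus vehicle by unpaired two-tailed Student's t-test.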
# [10] = system: HT-29; assay: Inhibition of colony formation in human HT-29 cells at 1 uM measured after 14 days by crystal violet staining-based assay; type: functional, cell-based
# How it was run: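 HT-29 cells exposed to compound for 14 days and colonies counted. Read-out is colony formation rate relative to vehicle, given as mean ± SEM. Significance versus the vehicle group was tested by unpaired two-tailed Student's t-test.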
# [11] = system: HT-29; assay: Induction of apoptosis in human HT-29 cells assessed as early apoptotic cells at 0.3 uM incubated for 72 hrs by Annexin-V-FITC/propidium iodide staining-based flow cytometric analysis (reference value: 3.18%); type: functional
# [12] = system: HT-29; assay: Induction of apoptosis in human HT-29 cells assessed as early apoptotic cells at 1 uM incubated for 72 hrs by Annexin-V-FITC/propidium iodide staining-based flow cytometric analysis (reference value: 3.18%); type: functional
# [13] = system: MKN-74; assay: Induction of apoptosis in human MKN74 cells assessed as late apoptotic cells at 1 uM incubated for 72 hrs by Annexin-V-FITC/propidium iodide staining-based flow cytometric analysis (reference value: 12.42%); type: functional
# [14] = system: MKN-74; assay: Induction of apoptosis in human MKN74 cells assessed as late apoptotic cells at 3 uM incubated for 72 hrs by Annexin-V-FITC/propidium iodide staining-based flow cytometric analysis (reference value: 12.42%); type: functional
# [15] = system: HepG2; assay: Induction of apoptosis in human HepG2 cells assessed as early apoptotic cells at 0.3 uM incubated for 72 hrs by Annexin-V-FITC/propidium iodide staining-based flow cytometric analysis (reference value: 1.08%); type: functional
# [16] = system: HepG2; assay: Induction of apoptosis in human HepG2 cells assessed as early apoptotic cells at 3 uM incubated for 72 hrs by Annexin-V-FITC/propidium iodide staining-based flow cytometric analysis (reference value: 1.08%); type: functional
smiles,measurement,setting,value
COC(=O)c1ccc2c(c1)NC(=O)/C2=C(\Nc1ccc(-n2c(C)ccc2CN2CCN(C)CC2)cc1)c1ccccc1,viability at 0.3 µM,[1],73.5%
same,IC50,[2],9.9 nM
same,IC50,[3],6.3 nM
same,IC50,[4],7 nM
same,IC50,[5],23 nM
same,IC50,[6],17 nM
same,IC50,[7],> 1000 nM
same,IC50,[8],> 1000 nM
same,inhibition,[9],Dose-dependent effect
same,inhibition,[10],Active
same,Activity,[11],3.35%
same,Activity,[12],1.52%
same,Activity,[13],22.1%
same,Activity,[14],79.51%
same,Activity,[15],1.81%
same,Activity,[16],16.52%
